Reference: paper PMC4589248 (Biochemical and biophysical research communications, 2015)

Assays:
C2C12 cells = experiment: C1-BODIPY-C12 fatty acid uptake inhibition in C2C12 myocytes; type: cell-based; settings: Mus musculus, C2C12, read-out: IC50, inhibition of C1-BODIPY-C12 uptake
Summary of the method: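 C2C12 mouse myoblasts grown in DMEM with 10 % FBS and 2 mM L-glutamine at 37 °C, 5 % CO2. Differentiated for 96 h at 8x10^4 cells/well in DMEM with 10 % horse serum. Uptake of fluorescent C1-BODIPY-C12 read as cell-associated fluorescence at ex/em 485/528 nm across a range of test compound concentrations. IC50 from non-linear dose-response regression; 3 experiments in triplicate, mean ± SE.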

INS-1E cells [1] = experiment: C1-BODIPY-C12 fatty acid uptake inhibition in INS-1E pancreatic β-cells; type: cell-based; settings: read-out: IC50, inhibition of C1-BODIPY-C12 uptake
Summary of the method: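 INS-1E cells kept in RPMI 1640 with 5 % FBS, 1 mM pyruvate, 50 μM 2-mercaptoethanol and 10 mM HEPES at 37 °C, 5 % CO2. Seeded at 2x10^5 cells/well on collagen and used after 96 h. C1-BODIPY-C12 uptake read as cell-associated fluorescence at 485/528 nm against test compound concentration. IC50 by non-linear dose-response fit; 3 experiments in triplicate, mean ± SE.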

human adipocytes = experiment: C1-BODIPY-C12 fatty acid uptake inhibition in primary human adipocytes; type: cell-based; settings: read-out: IC50, inhibition of C1-BODIPY-C12 uptake
Summary of the method: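 Primary human preadipocytes seeded at 1.5x10^4 cells/well in alpha-MEM with 10 % FBS. Differentiated for 6 days with 540 μM IBMX plus 1 μM rosiglitazone, then kept without them until lipid droplets appeared. C1-BODIPY-C12 uptake read as cell-associated fluorescence at 485/528 nm across test compound concentrations. IC50 by non-linear dose-response fit; 3 experiments in triplicate.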

[2] = system: cell lines that are models for intestines, liver, muscle and pancreas; experiment: Fatty acid uptake inhibition, summary over cell lines; type: cell-based; settings: read-out: IC50, inhibition of fatty acid uptake
HepG2 cells [3] = experiment: C1-BODIPY-C12 uptake in HepG2 cells; type: cell-based
Summary of the method: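 Inhibition kinetics in HepG2 cells using 7 test compound concentrations (1.25–15 μM) and 4 C1-BODIPY-C12 concentrations (2.5–10 μM). The plate reader's injectors dispensed compound, then added substrate at timed intervals. Initial uptake rates measured over 90 s by fluorescence. Best-fit inhibition model chosen by enzyme-kinetics analysis; points are mean with SD.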

HepG2 cells [4] = experiment: Uptake of BODIPY FL-C16 and BODIPY FL-C5 in HepG2 cells; type: cell-based
Caco-2 cells [5] = experiment: Uptake of BODIPY FL-C16 and BODIPY FL-C5 in Caco-2 cells; type: cell-based, human
HepG2 cells [6] = experiment: Palmitate-induced lipid accumulation; type: cell-based; settings: 50 μM compound, each concentration of PA (0-500 μM), 24 hrs
[7] = system: primary mouse hepatocytes; experiment: Palmitate-induced lipid accumulation; type: cell-based, mice; settings: 50 μM compound, each concentration of PA (0-500 μM)
Summary of the method: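 Hepatocytes isolated from 10–12-week 129S1/SvImJ mice and plated on collagen at 1.5x10^4 cells/well in DMEM with FBS, glucagon, hydrocortisone, EGF and insulin. Treated after 4–5 h of attachment with BSA-conjugated palmitate (0–500 μM, 2.5:1) with or without test compound (0–50 μM). Lipid measured by 30 μM Nile Red, 30 min at 37 °C, 485/590 nm. AFU per 10^6 cells; 3 experiments in triplicate.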

INS-1E cells [8] = experiment: Palmitate-induced lipid accumulation; type: cell-based; settings: 50 μM compound, each concentration of PA (0-500 μM), 24 hrs
Summary of the method: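 INS-1E cells, 96 h after plating, treated for 24 h with BSA-conjugated palmitate (0–500 μM, 2.5:1 PA:BSA) with or without test compound (0–50 μM). Stained with 30 μM Nile Red for 30 min at 37 °C and read at ex/em 485/590 nm. Results as AFU per 10^6 cells; 3 experiments in triplicate.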

HepG2 cells [9] = experiment: Nuclear integrity; type: cell-based; settings: PA 0-500 μM, Grassofermata 0-50 μM
[10] = system: primary mouse hepatocytes; experiment: Nuclear integrity; type: cell-based, mice; settings: primary murine hepatocytes; PA 0-500 μM, Grassofermata 0-50 μM
INS-1E cells [11] = experiment: Nuclear integrity; type: cell-based; settings: PA 0-500 μM, Grassofermata 0-50 μM
C57BL/6 male mice = experiment: Inhibition of 13C-oleate absorption in mice; type: in vivo; settings: single oral dose 300 mg/kg, 6 hrs post-label administration
Summary of the method: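 Male C57BL/6 mice, 12 per group, fasted 12 h and given tyloxapol 500 mg/kg i.p. Gavaged with test compound 300 mg/kg in flaxseed oil or with oil alone. After 1 h, received flaxseed oil containing 500 mg/kg 13C-oleate. Plasma collected at 0.5, 2 and 6 h, Folch-extracted with nonadecanoic acid as internal standard. GC-MS in SIM mode, m/z 296 (12C) and 314 (13C oleate methyl ester). Mean ± SE of 10–12 mice.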

[12] = Grassofermata level in mouse plasma; type: in vivo, mice; settings: male, C57BL/6, mouse, oral, 300 mg/kg
Summary of the method: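 Male C57BL/6 mice, 10 weeks old, in groups of 12, fasted 12 h and given tyloxapol 500 mg/kg i.p. They then received test compound 300 mg/kg in flaxseed oil by gavage, followed 1 h later by a 13C-oleate bolus. Plasma (EDTA) taken 0.5, 2 and 6 h after oleate. Plasma mixed with acetonitrile containing an analogue internal standard, acidified with TFA and centrifuged. Analysed by LC-MS/MS (C18, 457.1→411.1) against a 0.09–3.3 ng/μl standard curve.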

Caco-2 cells [13] = settings: 100 μM; cited from earlier work
HsFATP2 = settings: 80 μM; yeast expressing HsFATP2; cited from earlier work

SMILES: O=c1cc(-c2ccc([N+](=O)[O-])cc2)[nH]c2c(-c3ccc(Cl)cc3)c(Cc3ccccc3)nn12 [Grassofermata, 2-benzyl-3-(4-chlorophenyl)-5-(4-nitrophenyl)pyrazolo[1,5-a]pyrimidin-7(4H)-one]
- IC50 (C2C12 cells): 10.6 µM
- IC50 (INS-1E cells [1]): 8.3 µM
- IC50 (human adipocytes): 58.2 µM
- IC50 [2]: 8 to 11 µM
- mechanism of inhibition of C1-BODIPY-C12 uptake (HepG2 cells [3]; HepG2, Grassofermata 1.25-15 μM, C1-BODIPY-C12 2.5-10 μM): non-competitive mechanism of inhibition
- effect on transport of BODIPY FL-C5 (HepG2 cells [4]; HepG2, medium chain FA analog): did not affect
- IC50 (HepG2 cells [4]; Homo sapiens, HepG2, read-out: IC50, inhibition of BODIPY FL-C16 uptake): 17.3 ± 2.5 µM
- effect on transport of BODIPY FL-C5 (Caco-2 cells [5]; Caco-2, medium chain FA analog): did not affect
- IC50 (Caco-2 cells [5]; Homo sapiens, Caco-2, read-out: IC50, inhibition of BODIPY FL-C16 uptake): 13.5 ± 1.1 µM
- accumulation of lipid (Nile Red) (HepG2 cells [6]): significantly reduced
- accumulation of lipid (Nile Red) [7]: significantly reduced
- accumulation of lipid (Nile Red) (INS-1E cells [8]): significantly reduced
- DAPI staining (nuclear integrity) (HepG2 cells [9]): reduced DAPI staining of cells in a dose dependent manner
- DAPI staining (nuclear integrity) [10]: reduced DAPI staining of cells in a dose dependent manner
- DAPI staining (nuclear integrity) (INS-1E cells [11]): reduced DAPI staining of cells in a dose dependent manner
- reduction of the levels of labeled oleate in plasma (C57BL/6 male mice): 37%
- concentration at 0.5 h [12]: 2100 ± 600 ng/mL
- concentration at 2 h [12]: 3400 ± 700 ng/mL
- concentration at 6 h [12]: 2900 ± 700 ng/mL

SMILES: CCCCCCCCCCC[C@@H](C[C@@H]1OC(=O)[C@H]1CCCCCC)OC(=O)[C@H](CC(C)C)NC=O [Orlistat, reference compound]
- effect on C1-BODIPY-C12 uptake (HepG2 cells [3]; standard FA transport assay, cell line not stated for Orlistat): no effect

SMILES: CN(C)CCCN1c2ccccc2Sc2ccc(Cl)cc21 [chlorpromazine]
- inhibition of FA uptake (Caco-2 cells [13]): 30–50%
- inhibition of C1-BODIPY-C12 uptake (HsFATP2): intermediate levels of inhibition

SMILES: CN1CCN(C2=Nc3cc(Cl)ccc3Nc3ccccc32)CC1 [clozapine, Clozapine]
- inhibition of FA uptake (Caco-2 cells [13]): 30–50%
- inhibition of C1-BODIPY-C12 uptake (HsFATP2): intermediate levels of inhibition
